Assay results: ChEMBL document CHEMBL5244249, “Discovery of tofacitinib derivatives as orally active antitumor agents based on the scaffold hybridization strategy” (Eur J Med Chem, 2020)
Calls of active or inactive are those of the source. The calls are words filed in the database; no cut-off is given here.

What was measured:
[1] = Activation of MAPK pathway in human MGC-803 cells assessed as increase in phosphorylated JNK expression at 5 to 10 uM incubated for 24 hrs by Western blot analysis; type: cell-based; details: filed as activator, dose 5-10 µM
[2] = system: MGC-803; assay: Induction of apoptosis in human MGC-803 cells assessed as late apoptotic cells at 5 uM incubated for 24 hrs by Annexin V-FITC/PI staining based flow cytometric analysis (reference value: 3.8 %); type: functional
[3] = system: MGC-803; assay: Induction of mitochondrial dysfunction in human MGC-803 cells assessed as downregulation of procaspase-3 expression at 5 to 10 uM incubated for 24 hrs by Western blot analysis; type: functional, cell-based; details: dose 5-10 µM
Summary of the method: (§1)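 Western blot of caspase 9, 3, 7, PARP and γH2A.X in MGC-803 lysates after 24 h exposure to 5, 7.5 or 10 μM; band quantitation; mean ± SD from three independent experiments.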

[4] = Activation of MAPK pathway in human MGC-803 cells assessed as change in JNK total expression at 5 to 10 uM incubated for 24 hrs by Western blot analysis; type: cell-based; details: dose 5-10 µM
[5] = system: MGC-803; assay: Antitumor activity against human MGC-803 cells xenografted in SCID mouse assessed as decrease in average tumor weight at 25 mg/kg, IG administered for 21 days relative to control; type: functional; design: scale not given: the % may be the effect or the level left; details: time 21 day
Summary of the method: (§2)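 MGC-803 cells implanted subcutaneously on the right side of SCID mice; dosed at 12.5 or 25 mg/kg in 0.5% CMC-Na (vehicle control) for 21 days. Body weight and tumor size recorded periodically; tumors excised and weighed at end. Means ± SD.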

[6] = system: MGC-803; assay: Induction of mitochondrial dysfunction in human MGC-803 cells assessed as increase in ratio of green to red fluorescence intensity at 10 uM incubated for 24 hrs by JC-1 staining based fluorescence microscopic analysis; type: functional
[7] = Activation of MAPK pathway in human MGC-803 cells assessed as increase in phosphorylated p38 expression at 5 to 10 uM incubated for 24 hrs by Western blot analysis; type: cell-based; details: filed as activator, dose 5-10 µM
[8] = system: MGC-803; assay: Antitumor activity against human MGC-803 cells xenografted in SCID mouse assessed as decrease in average tumor volume at 12.5 to 25 mg/kg, IG administered for 21 days; type: functional, organism-based; details: dose 12.5-25 mg/kg, time 21.0 day; summary of the method: as §2
[9] = system: MGC-803; assay: Induction of apoptosis in human MGC-803 cells assessed as viable cells at 10 uM incubated for 48 hrs by Annexin V-FITC/PI staining based flow cytometric analysis (reference value: 96.7 %); type: functional; details: read-out: Activity
[10] = system: MGC-803; assay: Induction of mitochondrial dysfunction in human MGC-803 cells assessed as upregulation of cleaved PARP expression at 5 to 10 uM incubated for 24 hrs by Western blot analysis; type: functional, cell-based; details: dose 5-10 µM; summary of the method: as §1
[11] = system: MGC-803; assay: Induction of apoptosis in human MGC-803 cells assessed as decrease in Bcl-2 protein expression at 5 to 10 uM incubated for 24 hrs by Western blot analysis; type: functional, cell-based; details: dose 5-10 µM
Summary of the method: (§3)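 After 24 h exposure of MGC-803 cells, Bcl-2, Mcl-1, Bax and cytochrome c release assessed by Western blot with band quantitation; mean ± SD from three independent experiments.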

[12] = Toxicity in SCID mouse xenografted with human MGC-803 cells assessed as effect on spleen at 12.5 to 25 mg/kg, IG administered for 21 days by H&E staining based histopathological analysis; type: organism-based; details: in vivo, po, 504 h, dose 12.5-25 mg/kg, time 21 day
Summary of the method: (§4)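 SCID mice bearing subcutaneous MGC-803 xenografts (right side) dosed with 12.5 or 25 mg/kg over 21 days, 0.5% CMC-Na vehicle as control; body weight and tumor size monitored periodically; major organs examined histopathologically at end; means ± SD.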

[13] = system: MGC-803; assay: Induction of mitochondrial dysfunction in human MGC-803 cells assessed as upregulation of gammaH2AX expression at 5 to 10 uM incubated for 24 hrs by Western blot analysis; type: functional, cell-based; details: dose 5-10 µM; summary of the method: as §1
[14] = system: MGC-803; assay: Induction of mitochondrial dysfunction in human MGC-803 cells assessed as increase in green fluorescence intensity at 5 uM incubated for 24 hrs by JC-1 staining based fluorescence microscopic analysis (reference value: 9.9%); type: functional
[15] = system: MGC-803; assay: Antitumor activity against human MGC-803 cells xenografted in SCID mouse assessed as decrease in average tumor weight at 12.5 mg/kg, IG administered for 21 days relative to control; type: functional; design: scale not given: the % may be the effect or the level left; details: time 21 day; summary of the method: as §2
[16] = system: MGC-803; assay: Cell cycle arrest in human MGC-803 cells assessed as G2/M phase cells at 7.5 uM incubated for 24 hrs by RNase/PI staining based flow cytometric analysis (reference value: 15.11%); type: functional
[17] = system: MGC-803; assay: Induction of apoptosis in human MGC-803 cells assessed as late apoptotic cells at 10 uM incubated for 48 hrs by Annexin V-FITC/PI staining based flow cytometric analysis (reference value: 0.5 %); type: functional
[18] = system: MGC-803; assay: Antiproliferative activity against human MGC-803 cells assessed as decrease in cell viability at 10 uM preincubated with SB203580 for 4 hrs followed by compound addition and measured after 24 hrs by MTT assay; type: functional, cell-based
Summary of the method: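 MGC-803 cells pre-incubated 4 h with SB203580 (4 μM) or SP600125 (20 μM), then exposed to 10 μM test compound for 24 h; viability by MTT, expressed as percent of control. Mean ± SD, three independent experiments.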

[19] = system: MGC-803; assay: Induction of apoptosis in human MGC-803 cells assessed as viable cells at 5 uM incubated for 48 hrs by Annexin V-FITC/PI staining based flow cytometric analysis (reference value: 96.7 %); type: functional; details: read-out: Activity
[20] = system: MGC-803; assay: Induction of apoptosis in human MGC-803 cells assessed as nuclear condensation at 5 to 10 uM incubated for 24 hrs by Hoechst 33342 staining based fluorescence microscopic analysis; type: functional, cell-based; details: dose 5-10 µM
Summary of the method: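 MGC-803 cells treated at 0, 5, 7.5 and 10 μM; cell morphology and nuclear morphology (fragmentation, condensation) examined by staining and imaging; three independent experiments, mean ± SD.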

[21] = system: MGC-803; assay: Induction of apoptosis in human MGC-803 cells assessed as cell rounding up at 5 to 10 uM incubated for 24 hrs by Hoechst 33342 staining based fluorescence microscopic analysis; type: functional; details: dose 5-10 µM
Summary of the method: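 MGC-803 cells exposed to 0, 5, 7.5 or 10 μM; cell morphology imaged and nuclear morphology examined by staining. Mean ± SD, three independent experiments.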

[22] = system: MGC-803; assay: Inhibition of colony formation in human MGC-803 cells at 1 uM incubated for 9 days by crystal violet staining based analysis relative to control; type: functional; details: MGC-803, 216 h, time 9 day
Summary of the method: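 Clonogenic assay: MGC-803 cells grown 9 days with 0, 1, 2 or 3 μM; colonies counted and inhibition rate calculated against untreated control; mean ± SD of three independent experiments.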

[23] = system: MGC-803; assay: Induction of apoptosis in human MGC-803 cells assessed as decrease in Mcl-1 protein expression at 5 to 10 uM incubated for 24 hrs by Western blot analysis; type: functional, cell-based; details: dose 5-10 µM; summary of the method: as §3
[24] = Selectivity index, ratio of IC50 for cytotoxicity against human GES1 cells to IC50 for antiproliferative activity against human MGC-803 cells; type: toxicity, cell-based; details: GES1 cells and MGC-803 cells, read-out: Ratio IC50
[25] = Toxicity in SCID mouse xenografted with human MGC-803 cells assessed as effect on heart at 12.5 to 25 mg/kg, IG administered for 21 days by H&E staining based histopathological analysis; type: organism-based; details: in vivo, po, 504 h, dose 12.5-25 mg/kg, time 21 day; summary of the method: as §4

Cc1cc(N2CC[C@@H](C)[C@@H](N(C)c3ncnc4[nH]ccc34)C2)n2nc(SCc3ccc(C(F)(F)F)cc3)nc2n1
Activity [1]: Active
Activity [2]: 8.8%
Activity [3]: Active
Activity [4]: inactive
Activity [5]: 53%
Ratio [6]: <=8.73
Activity [7]: Active
Activity [8]: Active
viability at 10 µM [9]: 17%
Activity [10]: Active
Activity [11]: Active
Activity [12]: Non-Toxic
Activity [13]: Active
Activity [14]: 27.7%
Activity [15]: 56.8%
Activity [16]: 12.24%
Activity [17]: 77.2%
Activity [18]: inactive
viability at 5 µM [19]: 73.4%
Activity [20]: Active
Activity [21]: Active
inhibition at 1 µM [22]: 31%
Activity [23]: Active
selectivity ratio [24]: 6.5
Activity [25]: Non-Toxic
